From PubChem BioAssay
Hits are enriched below; roughly 3.8% of the tested compounds scored in any of these assays.
KCNQ1 act = potentiates or activates the human KCNQ1 potassium channel; P51787; CHO-K1 KCNQ1, thallium flux FluxOR fluorescence; active compounds read high; B-score at 10 µM; 310,000 compounds, 0.35% hits; AID 2648;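 active = fluorescence ratio B-score, a plate-corrected score, at least three library SD, with initial intensity B-score within 5 SD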
Target sequence (P51787 whole entry, looked up): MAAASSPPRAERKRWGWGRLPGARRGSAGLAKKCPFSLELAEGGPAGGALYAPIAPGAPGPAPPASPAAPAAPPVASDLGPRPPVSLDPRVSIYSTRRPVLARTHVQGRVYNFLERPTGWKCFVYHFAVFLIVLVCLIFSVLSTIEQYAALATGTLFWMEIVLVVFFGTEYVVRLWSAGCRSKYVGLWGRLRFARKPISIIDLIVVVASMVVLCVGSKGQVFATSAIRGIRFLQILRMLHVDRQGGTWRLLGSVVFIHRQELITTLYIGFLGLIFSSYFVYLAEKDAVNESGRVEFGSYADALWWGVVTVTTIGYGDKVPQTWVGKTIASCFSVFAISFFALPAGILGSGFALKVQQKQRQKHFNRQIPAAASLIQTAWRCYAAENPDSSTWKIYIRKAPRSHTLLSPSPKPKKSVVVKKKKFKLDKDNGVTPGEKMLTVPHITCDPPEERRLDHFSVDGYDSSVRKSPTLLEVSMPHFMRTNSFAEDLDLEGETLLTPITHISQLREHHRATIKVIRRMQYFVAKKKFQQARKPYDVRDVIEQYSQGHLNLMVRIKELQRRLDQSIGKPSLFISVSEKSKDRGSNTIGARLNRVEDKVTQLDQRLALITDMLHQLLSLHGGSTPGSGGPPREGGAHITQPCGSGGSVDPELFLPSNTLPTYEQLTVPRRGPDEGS
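assay system = KCNQ1-transfected CHO-K1 cells | medium = assay buffer with matched DMSO | probe or stimulus = depolarizing K+/Tl+ stimulus, K2SO4 and Tl2SO4 each 12.5 mM in 5x stock | dosing = single dose | incubation = dye 90 min, compound 20 min, room temperature | detection = kinetic FluxOR fluorescence, 10 s baseline plus 110 s post-stimulus | evaluation = ratio B score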
KCNK3 inh = human KCNK3 channel inhibition, primary screen. O14649. CHO-KCNK3 thallium flux, FluxOR fluorescence; active compounds read low. B-score at 10 µM. 340,000 compounds, 0.84% hits;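 active = B-score under library mean minus 4 SD, starting fluorescence ratio at most library mean plus 5 SD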;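 note: more negative B-score means stronger inhibition of thallium flux through KCNK3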
KCNQ1 block = blocks the human KCNQ1 potassium channel; CHO-K1 KCNQ1, FluxOR thallium flux fluorescence; active compounds read high; B-score at 10 µM; AID 2642; 310,000 compounds, 1.3% hits;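 active = compounds whose thallium flux B-score, printed positive for inhibition, exceeds three library SD while starting fluorescence stays within three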;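 note: channel opened by potassium depolarization with thallium stimulus after 20 min compound exposure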
KCNK9 inh = inhibitors of human KCNK9 two-pore domain potassium channel; HEK293 KCNK9, FluxOR thallium flux fluorescence; active compounds read low; B-score at 10 µM; 310,000 compounds, 1.2% hits; AID 488922;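 active = ratio B-score over 3 SD below the library mean, with starting fluorescence within 5 SD of its mean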;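 note: negative B-score means less thallium flux so channel inhibition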
Kir21 block = Kir2.1 (mouse) channel inhibition; B-score at 10 µM; P35561; 310,000 compounds, 0.85% hits; HEK293-Kir2.1, FluxOR thallium flux fluorescence; active compounds read low;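 active = fluorescence ratio B-score at or below minus 3 SD of library scores, with starting-brightness B-score within 2 SD, cut at about -4.2 in these data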;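 note: channel flux triggered by added potassium and thallium sulfate stimulus; B-score of peak minus minimum fluorescence over baseline after thallium stimulus; more negative B-score means stronger Kir2.1 block with less thallium influx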
hERG rescue = hERG (human) protection from proarrhythmic block; 310,000 compounds, 0.51% hits; Q12809; activation (rescue from dofetilide block), less the hit threshold, % at 10 µM; AID 1511; CHO-hERG, FluxOR thallium flux, dofetilide IC70 present;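 active = activation above the mean of controls blocked by dofetilide plus 5 SD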;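 note: thallium influx through hERG after potassium depolarization seen as dye fluorescence rise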
KCNK9 block conf = human KCNK9 inhibitor confirmation; shares compounds with KCNK9 inh; HEK293 KCNK9 cells, FluxOR thallium flux fluorescence; inhibition, % at 10 µM; 4,900 compounds, 43% hits;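 active = thallium signal inhibited by more than 5 SD of the compound-free buffer control wells, on both duplicate plates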;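 note: 0% = assay buffer control wells without compound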
Kir2-1 spec = tests whether KCNK9 modulators also affect mouse Kir2.1; 4,900 compounds, 4% hits; shares compounds with KCNK9 inh; Kir2.1 cells, FluxOR thallium flux fluorescence; inhibition, % at 10 µM;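 active = thallium signal drop more than 5 SD beyond the mean of the no-compound control wells, seen in both duplicate plates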;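 note: signal is fluorescence rise after thallium addition divided by baseline fluorescence; plate controls were assay buffer only for no effect and full block by chlorpromazine control for full effect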
HEK293 Tl ctr = second counter-screen for KCNK9 modulators: effect in non-induced cells; non-induced KCNK9-HEK293, FluxOR thallium flux; shares compounds with KCNK9 inh; 4,900 compounds, 40% hits; inhibition, % at 10 µM;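 active = thallium signal drop beyond 5 SD of the untreated control mean, on both duplicate plates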;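 note: plate controls were buffer only IC0 wells for no effect and SID17386958 at its maximal inhibitory level for full effect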
An asterisk follows results filed as active; i = inactive; · = no result given.

SMILES | KCNQ1 act | KCNK3 inh | KCNQ1 block | KCNK9 inh | Kir21 block | hERG rescue | KCNK9 block conf | Kir2-1 spec | HEK293 Tl ctr
CC1(c2nnc(-c3cccc(Cl)c3)o2)CC(c2ccccc2)=NO1 (centres undefined) | i | i | i | i | 0.01 | -12 | · | · | ·
NS(=O)(=O)c1ccc(NCc2cc(Cl)ccc2OCc2ccc(F)cc2)cc1 | i | i | i | -13* | -2.3 | -7 | 50%* | i | 42%*
CCOC(=O)C1CCN(C(=O)COc2ccc(Br)cc2Br)CC1 | i | i | i | i | -2 | -14 | · | · | ·
CC(=O)OC1c2ccccc2C(=O)N1Cc1ccccc1 (centres undefined) | i | i | i | i | -1.5 | -9 | · | · | ·
COc1ccc(C)cc1NC1=C(Cl)C(=O)N(C2CCCCC2)C1=O | i | i | i | -17* | 0.43 | -10 | 64%* | i | 44%*
CCCCOc1ccc(-c2nc(/C=N/c3nccs3)c(O)o2)cc1 | i | i | i | i | 0.66 | 1 | · | · | ·
Cc1cccc(NC(=O)CN2CCC(C(=O)c3ccc4c(c3)OCCO4)CC2)c1 | i | i | i | i | 1.6 | -10 | i | i | i
CCCCOC(=O)Nc1cc(Cl)ccc1C | i | i | i | -13* | 0.19 | -9 | 32%* | i | i
COc1ccc(NN=Nc2nc3c([nH]2)c(=O)n(C)c(=O)n3C)cc1 | i | i | i | i | 0.1 | -4 | · | · | ·
COc1ccc2ccccc2c1CNC(C)c1ccccc1 (centres undefined) | i | i | i | i | -5.5* | -2 | i | i | i
Cc1ccc(-c2cn(-c3ccccc3)c(SCC(N)=O)n2)cc1C | i | i | i | i | 0.8 | -7 | · | · | ·
CC(=O)CCc1c(C)nc2ccc(C)cc2c1Cl | i | i | i | i | 0.8 | -5 | · | · | ·
Cc1ccc(NC(=O)CC2(CC(=O)O)CCCC2)c(C)c1 | i | i | i | i | -1.6 | -2 | · | · | ·
CN1c2ccccc2C(C)(C)[C@]12C=Cc1cc(O)ccc1O2 | i | i | 13* | i | -5.9* | -27 | i | 33%* | i
CCOC(=O)c1sc2nc(CC(=O)OC)nc(N3CCN(c4ccc(OC)cc4)CC3)c2c1C | i | i | i | i | 0.27 | -3 | i | i | i
CC1(C)CC1C(=O)Nc1ccc([N+](=O)[O-])cc1Br (centres undefined) | i | i | i | i | -1.6 | -7 | · | · | ·
Fc1ccccc1C1c2cccn2CCN1C(=S)Nc1cccc(Br)c1 (centres undefined) | i | i | i | -11* | -1.2 | -8 | 36%* | i | 48%*
O=C(NCC1OCCc2ccccc21)c1cc(COc2c(F)cccc2F)on1 (centres undefined) | i | i | i | i | 0.83 | -3 | · | · | ·
CC(=O)C1=C(C)NC(SCc2cccc3ccccc23)=C(C#N)C1c1ccco1 (centres undefined) | i | i | i | i | 0.9 | -15 | · | · | ·
CC(C)COc1ccc(-c2cc(C(=O)NN)[nH]n2)cc1 | i | i | i | i | 1.1 | -11 | · | · | ·
COc1ccc(-c2ocnc2C(=O)Nc2ccccc2N2CCCCC2)cc1 | i | i | i | -9.3* | -0.06 | -8 | i | i | 28%*
Cc1cccc(NC(=O)c2ccc(COc3ccc4ccccc4c3)o2)n1 | i | i | i | i | 0.27 | -3 | · | · | ·
CCCCNC(=O)C(C#N)c1nc2ccccc2nc1N1CCN(Cc2ccc3c(c2)OCO3)CC1 (centres undefined) | · | i | · | · | · | · | · | · | ·
CCOC(=O)c1c(C)[nH]c(C)c1C(=O)CSc1nc2ccccc2c(=O)n1-c1ccc(F)cc1 | i | i | i | -10* | 0.05 | -15 | i | i | i
Cc1ccc(Cl)cc1NC(=O)c1cc(NC(=O)CCCC(=O)O)ccc1N1CCCCC1 | i | i | i | i | 0.04 | -10 | · | · | ·
SMILES | KCNQ1 act | KCNK3 inh | KCNQ1 block | KCNK9 inh | Kir21 block | hERG rescue | KCNK9 block conf | Kir2-1 spec | HEK293 Tl ctr
O=C(NCCN1CCN(c2cccc(Cl)c2)CC1)Nc1ccccc1 | i | i | i | i | -0.13 | -10 | · | · | ·
Cc1nn(Cc2ccc(Cl)cc2)c(=O)n1N(C)c1ncc(C(F)(F)F)cc1Cl | i | i | i | i | -1.1 | -6 | i | i | i
CCCCCCCCCn1c2c(c(=N)c3c1CCC3)CCC2 | i | -19* | 10* | -16* | -15* | -35 | 62%* | 87%* | 42%*
Cc1cc(Oc2ccc3ccccc3c2)nc(SCC(=O)c2ccccc2)n1 | i | i | i | -13* | -2.3 | -10 | 76%* | i | 38%*
COc1cc(OC)cc(C(=O)NC(=S)NCCc2ccccc2)c1 | i | i | i | i | 0.72 | -6 | · | · | ·
CCCCCCCCC(=O)N/N=C(\C)c1ccc(O)cc1O | i | i | i | -10* | 0.05 | -16 | 57%* | i | 42%*
CN(C)c1ccc2c(c1)Sc1cc(N(C)C)ccc1N2C(=O)c1ccccc1 | i | i | 6* | i | 0.58 | -4 | i | i | i
COc1cc(/C=N/Nc2nc(Nc3ccccc3)nc(-n3nc(C)cc3C)n2)cc(OC)c1OC | i | i | 8* | -9.4* | 0.17 | -31 | 46%* | i | i
CCc1ccc(NSc2ccccc2[N+](=O)[O-])cc1 | i | i | i | -8.8* | -1.1 | -7 | 42%* | i | 28%*
Cc1nc(NC(=O)c2ccccc2)sc1C1(C)CC(c2c(Cl)cccc2Cl)=NO1 (centres undefined) | i | i | i | -9.8* | 0.24 | -17 | 55%* | i | 36%*
CCc1noc(C)c1C(=O)N1CCN(S(=O)(=O)c2ccc(C)cc2)CC1 | i | i | i | i | -1.8 | -15 | · | · | ·
Cc1cc(C)c(C#N)c(SCc2cc3c(cc2Cl)OCO3)n1 | i | i | i | -8.5* | -0.35 | -4 | 36%* | i | 36%*
